Data: ChEMBL document CHEMBL5058577, “EUbOPEN Chemogenomics Library 2 (Multiplex)” (2022)

Tested on: U2OS
Test: Multiplex assay against U2OS
Format: toxicity, cell-based
Conditions: human
Method in brief: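 With compound added, live cells were imaged on a CQ1 microscope at 37°C and 5% CO2; staining with Hoechst33342, BioTracker Green Microtubule Cytoskeleton Dye, MitoTracker Red and Annexin V Alexa Fluor 680 had been done at seeding. The CellPathfinder machine-learning gating scheme split cells into Hoechst high-intensity objects or normal cells, normal cells into healthy, pyknosed or fragmented nuclei, and pyknosed cells into mitotic or apoptotic. The tubulin, mitochondrial-mass and membrane-permeability phenotypes are per cents of healthy-nucleus cells.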

[1] = 12 h, 1 µM, compound concentration 1 uM, replicate 1
[2] = 12 h, 1 µM, compound concentration 1 uM, replicate 2
[3] = 12 h, 10 µM, compound concentration 10 uM, replicate 1
[4] = 12 h, 10 µM, compound concentration 10 uM, replicate 2
[5] = 24 h, 1 µM, compound concentration 1 uM, replicate 1
[6] = 24 h, 1 µM, compound concentration 1 uM, replicate 2
[7] = 24 h, 10 µM, compound concentration 10 uM, replicate 1
[8] = 24 h, 10 µM, compound concentration 10 uM, replicate 2
[9] = 48 h, 1 µM, compound concentration 1 uM, replicate 1
[10] = 48 h, 1 µM, compound concentration 1 uM, replicate 2
[11] = 48 h, 10 µM, compound concentration 10 uM, replicate 1
[12] = 48 h, 10 µM, compound concentration 10 uM, replicate 2

SMILES: Cl.NCCc1ccc(O)c(O)c1 [DOPAMINE HYDROCHLORIDE]
- Population Apoptotic (%) [1]: 100%
- Population Fragmented Nuclei (%) [1]: 23%
- Population Healthy Nuclei (%) [1]: 67%
- Population Hoechst High Intensity Objects (%) [1]: 3%
- Population Membrane Permeable-Phenotype (%) [1]: 5%
- Population Mitochondria Different-Phenotype (%) [1]: 1%
- Population Mitotic Cells (%) [1]: 0%
- Population Normal (%) [1]: 96%
- Population Pyknosed Nuclei (%) [1]: 9%
- Population Tubulin-Different-Phenotype (%) [1]: 2%
- Total Cell Count [1]: 237
- Population Apoptotic (%) [2]: 83%
- Population Fragmented Nuclei (%) [2]: 15%
- Population Healthy Nuclei (%) [2]: 72%
- Population Hoechst High Intensity Objects (%) [2]: 1%
- Population Membrane Permeable-Phenotype (%) [2]: 8%
- Population Mitochondria Different-Phenotype (%) [2]: 2%
- Population Mitotic Cells (%) [2]: 16%
- Population Normal (%) [2]: 98%
- Population Pyknosed Nuclei (%) [2]: 11%
- Population Tubulin-Different-Phenotype (%) [2]: 5%
- Total Cell Count [2]: 104
- Population Apoptotic (%) [3]: 80%
- Population Fragmented Nuclei (%) [3]: 21%
- Population Healthy Nuclei (%) [3]: 65%
- Population Hoechst High Intensity Objects (%) [3]: 3%
- Population Membrane Permeable-Phenotype (%) [3]: 2%
- Population Mitochondria Different-Phenotype (%) [3]: 1%
- Population Mitotic Cells (%) [3]: 20%
- Population Normal (%) [3]: 96%
- Population Pyknosed Nuclei (%) [3]: 12%
- Population Tubulin-Different-Phenotype (%) [3]: 1%
- Total Cell Count [3]: 204
- Population Apoptotic (%) [4]: 75%
- Population Fragmented Nuclei (%) [4]: 18%
- Population Healthy Nuclei (%) [4]: 76%
- Population Hoechst High Intensity Objects (%) [4]: 0%
- Population Membrane Permeable-Phenotype (%) [4]: 4%
- Population Mitotic Cells (%) [4]: 25%
- Population Normal (%) [4]: 100%
- Population Pyknosed Nuclei (%) [4]: 4%
- Total Cell Count [4]: 95
- Population Apoptotic (%) [5]: 90%
- Population Fragmented Nuclei (%) [5]: 18%
- Population Healthy Nuclei (%) [5]: 69%
- Population Hoechst High Intensity Objects (%) [5]: 4%
- Population Membrane Permeable-Phenotype (%) [5]: 7%
- Population Mitochondria Different-Phenotype (%) [5]: 2%
- Population Mitotic Cells (%) [5]: 10%
- Population Normal (%) [5]: 95%
- Population Pyknosed Nuclei (%) [5]: 11%
- Population Tubulin-Different-Phenotype (%) [5]: 5%
- Total Cell Count [5]: 263
- Population Apoptotic (%) [6]: 80%
- Population Fragmented Nuclei (%) [6]: 14%
- Population Healthy Nuclei (%) [6]: 77%
- Population Hoechst High Intensity Objects (%) [6]: 1%
- Population Membrane Permeable-Phenotype (%) [6]: 4%
- Population Mitochondria Different-Phenotype (%) [6]: 1%
- Population Mitotic Cells (%) [6]: 20%
- Population Normal (%) [6]: 98%
- Population Pyknosed Nuclei (%) [6]: 7%
- Population Tubulin-Different-Phenotype (%) [6]: 2%
- Total Cell Count [6]: 132
- Population Apoptotic (%) [7]: 92%
- Population Fragmented Nuclei (%) [7]: 18%
- Population Healthy Nuclei (%) [7]: 70%
- Population Hoechst High Intensity Objects (%) [7]: 2%
- Population Membrane Permeable-Phenotype (%) [7]: 4%
- Population Mitochondria Different-Phenotype (%) [7]: 0%
- Population Mitotic Cells (%) [7]: 8%
- Population Normal (%) [7]: 97%
- Population Pyknosed Nuclei (%) [7]: 10%
- Population Tubulin-Different-Phenotype (%) [7]: 1%
- Total Cell Count [7]: 245
- Population Apoptotic (%) [8]: 87%
- Population Fragmented Nuclei (%) [8]: 15%
- Population Healthy Nuclei (%) [8]: 77%
- Population Hoechst High Intensity Objects (%) [8]: 0%
- Population Membrane Permeable-Phenotype (%) [8]: 1%
- Population Mitotic Cells (%) [8]: 12%
- Population Normal (%) [8]: 99%
- Population Pyknosed Nuclei (%) [8]: 7%
- Total Cell Count [8]: 111
- Population Apoptotic (%) [9]: 90%
- Population Fragmented Nuclei (%) [9]: 17%
- Population Healthy Nuclei (%) [9]: 70%
- Population Hoechst High Intensity Objects (%) [9]: 2%
- Population Membrane Permeable-Phenotype (%) [9]: 5%
- Population Mitochondria Different-Phenotype (%) [9]: 3%
- Population Mitotic Cells (%) [9]: 9%
- Population Normal (%) [9]: 97%
- Population Pyknosed Nuclei (%) [9]: 11%
- Population Tubulin-Different-Phenotype (%) [9]: 4%
- Total Cell Count [9]: 363
- Population Apoptotic (%) [10]: 89%
- Population Fragmented Nuclei (%) [10]: 14%
- Population Healthy Nuclei (%) [10]: 73%
- Population Membrane Permeable-Phenotype (%) [10]: 7%
- Population Mitochondria Different-Phenotype (%) [10]: 4%
- Population Mitotic Cells (%) [10]: 10%
- Population Tubulin-Different-Phenotype (%) [10]: 3%
- Total Cell Count [10]: 172
- Population Apoptotic (%) [11]: 85%
- Population Fragmented Nuclei (%) [11]: 18%
- Population Healthy Nuclei (%) [11]: 66%
- Population Hoechst High Intensity Objects (%) [11]: 2%
- Population Membrane Permeable-Phenotype (%) [11]: 7%
- Population Mitochondria Different-Phenotype (%) [11]: 3%
- Population Mitotic Cells (%) [11]: 14%
- Population Normal (%) [11]: 97%
- Population Pyknosed Nuclei (%) [11]: 14%
- Population Tubulin-Different-Phenotype (%) [11]: 5%
- Total Cell Count [11]: 338
- Population Apoptotic (%) [12]: 100%
- Population Fragmented Nuclei (%) [12]: 14%
- Population Healthy Nuclei (%) [12]: 76%
- Population Hoechst High Intensity Objects (%) [12]: 1%
- Population Membrane Permeable-Phenotype (%) [12]: 2%
- Population Mitochondria Different-Phenotype (%) [12]: 2%
- Population Mitotic Cells (%) [12]: 0%
- Population Normal (%) [12]: 98%
- Population Pyknosed Nuclei (%) [12]: 8%
- Population Tubulin-Different-Phenotype (%) [12]: 2%
- Total Cell Count [12]: 179
